# Calls of active or inactive are those of the source. The rule behind the calls is not given here.
# Assays:
# T47D [1] = assay: Cytotoxicity against human T47D cells after 48 hrs by SRB assay; type: functional
# Outline: (§1)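 NCI 60-cell-line five-dose screen. Cells were grown in 1640 medium with 5% fetal calf serum and 2 mM L-glutamine, with inoculum density set by cell line, and pre-incubated 24 h. Compound in DMSO was added at 10^-4 to 10^-8 M (10-fold steps) with 48 h continuous exposure. Growth was read by SRB protein assay, and GI50, TGI and LC50 were derived from dose-response.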
# RXF 393 = assay: Cytotoxicity against human RXF393 cells after 48 hrs by SRB assay; type: functional; conditions: RXF 393, 48 h
# Outline: (§2)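 NCI five-dose screen on the ~60-line human tumor panel. Cells grown in RPMI-1640 with 5% fetal calf serum and 2 mM L-glutamine, seeded at line-dependent density and preincubated 24 h. Compound added from DMSO at 10-fold dilutions from 10^-4 to 10^-8 M, continuous exposure 48 h. Growth read by sulforhodamine B protein stain. GI50, TGI and LC50 derived per line.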
# T47D [2] = assay: Cytotoxicity against human T47D cells assessed as cell growth at 10 uM after 48 hrs by SRB assay; type: functional; conditions: read-out: Activity
# Outline: (§3)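 NCI primary one-dose screen at 10^-5 M against the full panel of about 60 human tumour cell lines, run to the NCI Drug Evaluation Branch protocol.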
# SNB-75 = assay: Cytotoxicity against human SNB75 cells after 48 hrs by SRB assay; type: functional; conditions: SNB-75, 48 h; outline: as §1
# MCF7 = assay: Cytotoxicity against human MCF7 cells after 48 hrs by SRB assay; type: functional; conditions: MCF7, 48 h; outline: as §2
# UACC-62 [3] = assay: Antitumor activity against human UACC62 cells implanted in mouse dosed qd for 4 days by formazan dye-based hollow fiber assay; type: functional, organism-based
# Outline: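 Cells grown inside polyvinylidene fluoride hollow fibers; each line implanted into both intraperitoneal and subcutaneous compartments in mice. Compound given ip at two doses on a QD x 4 schedule. Fibers then recovered and viable cell mass measured by formazan dye conversion. Scored 2 per dose giving ≥50% reduction in viable cell mass (%T/C 50).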
# HT-29 = assay: Cytotoxicity against human HT-29 cells assessed as cell growth at 10 uM after 48 hrs by SRB assay; type: functional; conditions: HT-29, 48 h, read-out: Activity
# Outline: (§4)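 NCI primary single-dose screen at 10^-5 M against the ~60 human tumour cell line panel. Cells grown in RPMI-1640 with 5% fetal calf serum and 2 mM L-glutamine and pre-incubated 24 h before compound addition. Compound added from DMSO solution with 48 h exposure. Growth read by sulforhodamine B protein staining.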
# SR = assay: Cytotoxicity against human SR cells after 48 hrs by SRB assay; type: functional; outline: as §1
# K562 = assay: Cytotoxicity against human K562 cells after 48 hrs by SRB assay; type: functional; conditions: K562, 48 h
# Outline: (§5)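 NCI ~60-line panel in RPMI-1640 with 5% fetal calf serum and 2 mM L-glutamine, pre-incubated 24 h. Compound in DMSO tested at five 10-fold concentrations (10^-4 to 10^-8 M) with 48 h continuous exposure. Growth measured by sulforhodamine B protein assay. GI50 (50% net growth inhibition), TGI (total inhibition) and LC50 (50% net cell death) derived from dose-response.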
# A549 = assay: Cytotoxicity against human A549/ATCC cells assessed as cell growth at 10 uM after 48 hrs by SRB assay; type: functional; conditions: A549, 48 h, read-out: Activity; outline: as §4
# NCI/ADR-RES = assay: Cytotoxicity against human NCI/ADR-RES cells after 48 hrs by SRB assay; type: functional; outline: as §2
# HCT-15 = assay: Cytotoxicity against human HCT15 cells after 48 hrs by SRB assay; type: functional; conditions: HCT-15, 48 h; outline: as §5
# A498 = assay: Cytotoxicity against human A498 cells assessed as cell growth at 10 uM after 48 hrs by SRB assay; type: functional; conditions: A498, 48 h, read-out: Activity; outline: as §4
# SNB-19 = assay: Cytotoxicity against human SNB19 cells after 48 hrs by SRB assay; type: functional; conditions: SNB-19, 48 h; outline: as §1
# UACC-62 [4] = assay: Cytotoxicity against human UACC62 cells assessed as cell growth at 10 uM after 48 hrs by SRB assay; type: functional; conditions: UACC-62, 48 h, read-out: Activity; outline: as §3
# DU-145 = assay: Cytotoxicity against human DU145 cells assessed as cell growth at 10 uM after 48 hrs by SRB assay; type: functional; conditions: DU-145, 48 h, read-out: Activity; outline: as §4
# 786-0 = assay: Cytotoxicity against human 786-0 cells assessed as cell growth at 10 uM after 48 hrs by SRB assay; type: functional; conditions: 786-0, 48 h, read-out: Activity; outline: as §4
# COLO 205 = assay: Cytotoxicity against human COLO205 cells assessed as cell growth at 10 uM after 48 hrs by SRB assay; type: functional; conditions: COLO 205, 48 h, read-out: Activity; outline: as §4
# NCI-H522 = assay: Cytotoxicity against human NCI-H522 cells assessed as cell growth at 10 uM after 48 hrs by SRB assay; type: functional; conditions: NCI-H522, 48 h, read-out: Activity
# Outline: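 NCI primary single-dose screen at 10^-5 M against the full panel of about 60 human tumor cell lines. Cells were in RPMI-1640 with 5% fetal calf serum and 2 mM L-glutamine and preincubated 24 h. Compound was given in DMSO with 48 h exposure. Growth was estimated by sulforhodamine B protein assay.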
# MDA-MB-231 = assay: Cytotoxicity against human MDA-MB-231/ATCC cells after 48 hrs by SRB assay; type: functional; conditions: MDA-MB-231, 48 h; outline: as §2
# OVCAR-4 = assay: Cytotoxicity against human OVCAR4 cells after 48 hrs by SRB assay; type: functional; conditions: OVCAR-4, 48 h; outline: as §2
# SN12C = assay: Cytotoxicity against human SN12C cells assessed as cell growth at 10 uM after 48 hrs by SRB assay; type: functional; conditions: read-out: Activity; outline: as §3
# HOP-92 = assay: Cytotoxicity against human HOP92 cells after 48 hrs by SRB assay; type: functional; conditions: HOP-92, 48 h; outline: as §5
smiles,measurement,setting,value
CCc1ccc(-c2ccc(=O)n(-c3ccc(S(N)(=O)=O)cc3)n2)cc1,LC50,T47D [1],> 100 µM
same,GI50,T47D [1]; read-out: GI50,2.56 µM
same,GI50,T47D [1]; read-out: pGI50 (converted),2.57 µM
same,TGI,T47D [1]; read-out: pTGI,> 100 µM
same,LC50,RXF 393,> 100 µM
same,GI50,RXF 393; read-out: GI50,3.51 µM
same,GI50,RXF 393; read-out: pGI50 (converted),3.55 µM
same,TGI,RXF 393; read-out: pTGI (converted),28.2 µM
same,growth at 10 µM,T47D [2],33.4%
same,LC50,SNB-75,> 100 µM
same,GI50,SNB-75; read-out: GI50,1.76 µM
same,GI50,SNB-75; read-out: pGI50 (converted),1.74 µM
same,TGI,SNB-75; read-out: pTGI (converted),28.8 µM
same,LC50,MCF7,> 100 µM
same,GI50,MCF7; read-out: GI50,0.615 µM
same,GI50,MCF7; read-out: pGI50 (converted),0.617 µM
same,TGI,MCF7; read-out: pTGI (converted),19.1 µM
same,Activity,UACC-62 [3],inactive
same,growth at 10 µM,HT-29,11.8%
same,LC50,SR,> 100 µM
same,GI50,SR; read-out: GI50,0.0887 µM
same,GI50,SR; read-out: pGI50 (converted),0.0891 µM
same,TGI,SR; read-out: pTGI (converted),0.49 µM
same,GI50,K562; read-out: GI50,0.257 µM
same,GI50,K562; read-out: pGI50 (converted),0.257 µM
same,CC50,K562; read-out: pLC50 (the source's name) (converted),> 100 µM
same,TGI,K562; read-out: pTGI,> 100 µM
same,growth at 10 µM,A549,18%
same,LC50,NCI/ADR-RES,> 100 µM
same,GI50,NCI/ADR-RES; read-out: GI50,0.314 µM
same,GI50,NCI/ADR-RES; read-out: pGI50 (converted),0.316 µM
same,TGI,NCI/ADR-RES; read-out: pTGI (converted),12.9 µM
same,LC50,HCT-15,> 100 µM
same,GI50,HCT-15; read-out: GI50,0.661 µM
same,GI50,HCT-15; read-out: pGI50 (converted),0.661 µM
same,TGI,HCT-15; read-out: pTGI,> 100 µM
same,growth at 10 µM,A498,40.3%
same,LC50,SNB-19,> 100 µM
same,GI50,SNB-19; read-out: GI50,4.41 µM
same,GI50,SNB-19; read-out: pGI50 (converted),4.37 µM
same,TGI,SNB-19; read-out: pTGI (converted),36.3 µM
same,growth at 10 µM,UACC-62 [4],38.5%
same,growth at 10 µM,DU-145,59.6%
same,growth at 10 µM,786-0,50%
same,growth at 10 µM,COLO 205,26%
same,growth at 10 µM,NCI-H522,-33.6%
same,LC50,MDA-MB-231,> 100 µM
same,GI50,MDA-MB-231; read-out: GI50,12.1 µM
same,GI50,MDA-MB-231; read-out: pGI50 (converted),12 µM
same,TGI,MDA-MB-231; read-out: pTGI,> 100 µM
same,LC50,OVCAR-4,> 100 µM
same,GI50,OVCAR-4; read-out: GI50,> 100 µM
same,GI50,OVCAR-4; read-out: pGI50 (converted),> 100 µM
same,TGI,OVCAR-4; read-out: pTGI,> 100 µM
same,growth at 10 µM,SN12C,58.4%
same,LC50,HOP-92,> 100 µM
same,GI50,HOP-92; read-out: GI50,17.3 µM
same,GI50,HOP-92; read-out: pGI50 (converted),17.4 µM
same,TGI,HOP-92; read-out: pTGI (converted),75.9 µM

# Reference: ChEMBL document CHEMBL1944532, “Synthesis and evaluation of anticancer activity of some novel 6-aryl-2-(p-sulfamylphenyl)-pyridazin-3(2H)-ones” (Eur J Med Chem, 2012)
